This is an account of results in PubChem BioAssay.

Each structure is given as a SMILES string. Activity calls are given as the source filed them.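 Rule for the calls, unless noted: active = GFP response above 150% of the DMSO level; inconclusive = fewer than 70 events counted for a yeast strain; inactive = the rest.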

The nature of assay [1]: hit retest on RPL19A-GFP reporter strain – cell-based, S. cerevisiae, flow cytometry, cherry picks, mother/daughter gates, confirmation (AID 2270;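 active = GFP response below 50% of the DMSO control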). The following applies: 3 h, at 10 µM, stronger effect = lower value, 100 = same GFP as DMSO wells. On the technique in general: A flow cytometer gives signals particle by particle.
Assay [2] in a line: yeast TOR pathway reporter LAP4-GFP change – cell-based, cherry picks, flow cytometry, mother/daughter gates, confirmation (AID 2271;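 active = GFP response above 150% of the DMSO control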;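 note: ratio of sample to DMSO plate mean so 100% equals DMSO level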). The following applies: S. cerevisiae LAP4-GFP strain, 3 h, at 10 µM, stronger effect = higher value, 100 means same as DMSO control. The method in brief: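 Test system: GFP-fusion yeast strain / Amount: 0.2 OD600 cells / Buffer or medium: SC medium / Dosing: 10 µM single dose / Incubation: compound exposure 3 h at 30 °C, end-over-end rotation / Detection: HT flow cytometry, GFP fluorescence channel / Evaluation: median GFP fluorescence as percent of plate-mean DMSO wells / Control set: DMSO-only negative wells, rapamycin 400 ng/mL positive wells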

Assay [3] in a line: TOR pathway reporter MEP2-GFP, retest of hits – S. cerevisiae, flow cytometry GFP, cherry picks, confirmation (AID 2272;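 active = GFP response above 150% of the DMSO control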;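 note: ratio of well signal to plate DMSO mean so 100% equals DMSO level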). The following applies: S. cerevisiae MEP2-GFP strain, 3 h, at 10 µM, stronger effect = higher value.
Assay [4] can be described thus: yeast AGP1-GFP fluorescence change, single-dose – cell-based, flow cytometry, S. cerevisiae, cherry picks, confirmation (AID 2273).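 Note: median GFP channel fluorescence over the whole cell population gate.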 The settings on record: S. cerevisiae AGP1-GFP strain, 3 h, at 10 µM.
A short description of assay [5]: TOR pathway CIT2 reporter hit retest – S. cerevisiae, GFP fusion, cherry picks, mother/daughter gates, confirmation (AID 2274). The following applies: S. cerevisiae CIT2-GFP strain, flow cytometry, 3 h, at 10 µM, stronger effect = higher value.
[6] abbreviates: measured here: daughter cell gate.
Where [7] appears, read: measured here: mother cell gate.
Setting [8] is: measured here: daughter cell gate response.
[9] abbreviates: measured here: mother cell gate response.

Turning to `N/C(Cc1ccc(Cl)cc1)=N\OC(=O)c1cccc2ccccc12`, the GFP response vs DMSO in assay [1] was 96.2% (inactive); in assay [1] (setting [6]) it was 82.1%; in assay [1] (setting [7]), 82.6%; in assay [3] it was 126% (inactive). Also, the GFP response relative to DMSO in assay [2] is 199% (active); in assay [2] (setting [8]), 127%; in assay [2] (setting [9]) it was 188%. Besides, the GFP response, % of DMSO in assay [4] is 88.1% (inactive); in assay [5], 139% (inactive); in assay [5] (setting [6]), 97.4%; in assay [5] (setting [7]) it was 127%.

For the compound `Cc1c(CC(C)C)nc(N)c(C#N)c1-c1ccccc1`, the GFP response vs DMSO in assay [1] was 98.4% (inactive); in assay [1] (setting [6]) it was 99.8%; in assay [1] (setting [7]), 99.7%; in assay [3], 102% (inactive). Besides, the GFP response relative to DMSO in assay [2] is 94.2% (inactive); in assay [2] (setting [8]) it was 89.3%; in assay [2] (setting [9]), 92.6%. The GFP response, % of DMSO is 98.7% (inactive) in assay [4], 102% (inactive) in assay [5], 102% in assay [5] (setting [6]) and 100% in assay [5] (setting [7]).

With `CCCCCCNC(=O)c1c(O)c2cccc3c2n(c1=O)CCC3`, the GFP response vs DMSO in assay [1] is 100% (inactive); in assay [1] (setting [6]), 101%; in assay [1] (setting [7]), 100%; in assay [3] it was 107% (inactive). Besides, the GFP response relative to DMSO in assay [2] was 97.9% (inactive); in assay [2] (setting [8]), 97.6%; in assay [2] (setting [9]) it was 95.1%. Moreover, the GFP response, % of DMSO in assay [4] was 96.8% (inactive); in assay [5], 96.9% (inactive); in assay [5] (setting [6]), 97.2%; in assay [5] (setting [7]), 96.1%.

With `Cc1nc(Sc2ccc(Cl)cc2)c(C#N)c(C)c1[N+](=O)[O-]`, the GFP response vs DMSO in assay [1] was 100% (inactive); in assay [1] (setting [6]), 100%; in assay [1] (setting [7]), 98.2%; in assay [3], 108% (inactive). For the same compound, the figures for the GFP response relative to DMSO in assay [2], in assay [2] (setting [8]) and in assay [2] (setting [9]) were 91.8% (inactive), 94.4% and 91.3%, respectively. Also, the GFP response, % of DMSO is 94.3% (inactive) in assay [4], 104% (inactive) in assay [5], 105% in assay [5] (setting [6]) and 103% in assay [5] (setting [7]).

As for `CCN(CC)c1ccc(/C=C/c2ccc3ccc(OC)cc3[n+]2CC)cc1`, the GFP response vs DMSO is 102% (inactive) in assay [1], 101% in assay [1] (setting [6]), 101% in assay [1] (setting [7]) and 133% (inactive) in assay [3]. For the same compound, the figures for the GFP response relative to DMSO in assay [2], in assay [2] (setting [8]) and in assay [2] (setting [9]) were 117% (inactive), 113% and 119%, respectively. The GFP response, % of DMSO was 98.9% (inactive) in assay [4], 107% (inactive) in assay [5], 110% in assay [5] (setting [6]) and 104% in assay [5] (setting [7]).

Consider `COc1ccccc1Oc1ccc(S(=O)(=O)N2CCCC2)cc1`, for which the GFP response vs DMSO in assay [1] was 102% (inactive); in assay [1] (setting [6]), 100%; in assay [1] (setting [7]) it was 103%; in assay [3], 95.7% (inactive). Also, the GFP response relative to DMSO in assay [2] was 91.4% (inactive); in assay [2] (setting [8]), 91%; in assay [2] (setting [9]) it was 95.2%. Also, the GFP response, % of DMSO in assay [4] was 93.5% (inactive); in assay [5], 93.9% (inactive); in assay [5] (setting [6]) it was 94.8%; in assay [5] (setting [7]) it was 92.3%.

For `COc1cc(-c2noc(-c3cccc(Cl)c3)n2)cc(OC)c1OC`, the GFP response vs DMSO in assay [1] is 96.2% (inactive); in assay [1] (setting [6]) it was 97%; in assay [1] (setting [7]), 95.8%; in assay [3] it was 103% (inactive). The GFP response relative to DMSO was 90.6% (inactive) in assay [2], 88.2% in assay [2] (setting [8]) and 91.3% in assay [2] (setting [9]). Also, the GFP response, % of DMSO was 99.5% (inactive) in assay [4], 101% (inactive) in assay [5], 101% in assay [5] (setting [6]) and 103% in assay [5] (setting [7]).

Consider `O=C(/C=C/c1ccccc1)c1ccccc1O`, for which the GFP response vs DMSO in assay [1] was 103% (inactive); in assay [1] (setting [6]), 105%; in assay [1] (setting [7]), 103%; in assay [3], 153% (inactive). Besides, the figures for the GFP response relative to DMSO in assay [2], in assay [2] (setting [8]) and in assay [2] (setting [9]) were 130% (inactive), 130% and 129%, respectively. The GFP response, % of DMSO was 108% (inactive) in assay [4], 137% (inactive) in assay [5], 139% in assay [5] (setting [6]) and 132% in assay [5] (setting [7]).

With `COc1ccc(C(=O)ON=C2CCN(c3ccc([N+](=O)[O-])cc3)CC2)cc1`, the GFP response vs DMSO was 97.6% (inactive) in assay [1], 97.5% in assay [1] (setting [6]), 97.6% in assay [1] (setting [7]) and 97.5% (inactive) in assay [3]. Moreover, the values for the GFP response relative to DMSO in assay [2], in assay [2] (setting [8]) and in assay [2] (setting [9]) were 117% (inactive), 107% and 118%, respectively. Further, the GFP response, % of DMSO in assay [4] is 76.1% (inactive); in assay [5], 108% (inactive); in assay [5] (setting [6]), 104%; in assay [5] (setting [7]) it was 108%.

Regarding `O=C(c1ccc([N+](=O)[O-])o1)N(Cc1nnc(-c2ccccc2Cl)o1)C1CC1`, the GFP response vs DMSO in assay [1] is 99.4% (inactive); in assay [1] (setting [6]), 100%; in assay [1] (setting [7]) it was 99.5%; in assay [3], 99% (inactive). Also, the GFP response relative to DMSO in assay [2] was 98.2% (inactive); in assay [2] (setting [8]), 99.1%; in assay [2] (setting [9]), 98.4%. Further, the GFP response, % of DMSO was 101% (inactive) in assay [4], 98.8% (inactive) in assay [5], 101% in assay [5] (setting [6]) and 96.8% in assay [5] (setting [7]).

With `CCCCc1[nH]nc2c1C1(C(=O)N(CC)c3ccccc31)C(C#N)=C(N)O2` (stereo not drawn), the GFP response vs DMSO in assay [1] is 105% (inactive); in assay [1] (setting [6]), 101%; in assay [1] (setting [7]), 103%; in assay [3] it was 101% (inactive). The GFP response relative to DMSO in assay [2] is 98.2% (inactive); in assay [2] (setting [8]) it was 97.5%; in assay [2] (setting [9]) it was 98.4%. Besides, the GFP response, % of DMSO was 106% (inactive) in assay [4], 102% (inactive) in assay [5], 97.4% in assay [5] (setting [6]) and 95.6% in assay [5] (setting [7]).

As to `N/C(=N\OC(=O)c1ccccc1Cl)c1ccc(Cl)cc1`, the GFP response vs DMSO in assay [1] was 101% (inactive); in assay [1] (setting [6]) it was 101%; in assay [1] (setting [7]) it was 101%; in assay [3], 108% (inactive). The GFP response relative to DMSO is 135% (inactive) in assay [2], 115% in assay [2] (setting [8]) and 135% in assay [2] (setting [9]). For the same compound, the GFP response, % of DMSO in assay [4] is 77.2% (inactive); in assay [5], 130% (inactive); in assay [5] (setting [6]), 117%; in assay [5] (setting [7]), 132%.

For `CC(C)(C)NC(=O)CN(C(=O)CCC(=O)Nc1nccs1)c1ccc(F)cc1`, the GFP response vs DMSO in assay [1] was 101% (inactive); in assay [1] (setting [6]), 100%; in assay [1] (setting [7]), 101%; in assay [3], 105% (inactive). Moreover, the values for the GFP response relative to DMSO in assay [2], in assay [2] (setting [8]) and in assay [2] (setting [9]) were 98.2% (inactive), 95.9% and 98.4%, respectively. For the same compound, the GFP response, % of DMSO in assay [4] was 101% (inactive); in assay [5], 102% (inactive); in assay [5] (setting [6]), 99.2%; in assay [5] (setting [7]), 101%.
